Source: ChEMBL document CHEMBL3425510, “Discovery of bisamide-heterocycles as inhibitors of scavenger receptor BI (SR-BI)-mediated lipid uptake” (Bioorg Med Chem Lett, 2015)
pEC50, pIC50: −log10 of the molar value. In brackets after ≈: the same amount, converted by molar mass. Activity calls are given as the source filed them. The calls are words filed in the database; no cut-off is given here.

How the values were obtained:
[1] = target: T1, Scavenger receptor class B member 1 (Mus musculus, UniProt Q61009); assay: Inhibition of mouse SR-BI isoform 1 expressed in CHO cells assessed as reduction in transfer of fluorescent lipid DiI from human HDL particles into cells by fluorescence assay; type: cell-based
T1 sequence (Q61009 whole entry): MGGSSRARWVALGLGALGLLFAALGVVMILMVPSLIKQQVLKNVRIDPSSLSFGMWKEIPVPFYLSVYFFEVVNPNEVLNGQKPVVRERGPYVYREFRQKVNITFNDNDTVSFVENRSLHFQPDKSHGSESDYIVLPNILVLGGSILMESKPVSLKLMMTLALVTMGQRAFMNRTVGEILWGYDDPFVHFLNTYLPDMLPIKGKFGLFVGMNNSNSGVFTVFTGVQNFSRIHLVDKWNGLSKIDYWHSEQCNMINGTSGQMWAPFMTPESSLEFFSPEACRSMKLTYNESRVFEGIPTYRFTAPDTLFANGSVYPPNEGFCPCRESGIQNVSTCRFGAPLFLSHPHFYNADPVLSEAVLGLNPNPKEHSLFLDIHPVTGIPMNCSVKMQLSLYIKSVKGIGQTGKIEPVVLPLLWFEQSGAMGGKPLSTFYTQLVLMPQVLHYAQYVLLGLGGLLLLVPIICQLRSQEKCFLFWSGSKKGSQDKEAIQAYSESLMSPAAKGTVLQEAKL
Method in brief: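 ldlA[mSR-BI] cells (CHO, lacking LDL receptor, overexpressing mouse SR-BI), 10,000 per well, plated overnight in F12K/5% FCS. Medium swapped to Ham's F12/0.5% fatty acid-free BSA/25 mM HEPES pH 7.4 with DiI-HDL at 10 μg protein/ml final. Compound pinned in, 3 h at 37 °C, then two PBS (+Ca/Mg) washes. Bottom-read fluorescence; normalized to DMSO and 1 μM BLT-1.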

CHO [2] = assay: Cytotoxicity against CHO cells after 24 hrs; type: cell-based, Cricetulus griseus; conditions: chinese hamster
[3] = Aqueous solubility in PBS buffer with 1% DMSO at 100 uM incubated for 24 hrs by UPLC-MS method; type: physicochemical
Method in brief: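 Duplicate samples at 100 μM in PBS pH 7.4 with 1% DMSO, plus matching samples in 100% DMSO. Shaken 250 rpm for 24 h at room temperature. Quantified by UPLC-MS with SIR detection on a single quadrupole; PBS response fitted to a two-point calibration made from the DMSO samples.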

[4] = target: T1, Scavenger receptor class B member 1; assay: Inhibition of mouse SR-BI isoform 1 expressed in CHO cells assessed as increase in binding of Alexa-488-labeled HDL particles to cells; type: cell-based
Method in brief: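 ldlA[mSR-BI] cells (LDL receptor-deficient CHO overexpressing mouse SR-BI), 10,000/well in Ham's F12K/5% FCS, grown overnight. Medium swapped for Ham's F12/0.5% fatty acid-free BSA/25 mM HEPES pH 7.4 containing 10 ug/mL Alexa 488-HDL (dye bound covalently to apolipoprotein). Compounds pinned in, 1 uM BLT-1 as positive control, 3 h at 37°C. Cells washed twice with PBS (+Ca/Mg), bottom-read fluorescence, normalised to DMSO and BLT-1 wells.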

CHO [5] = assay: Inhibition of general receptor-mediated endocytosis in SR-BI isoform 1 expressing CHO cells assessed as effect on endocytosis of Alexa-594-labeled transferrin up to 35 uM; type: functional, cell-based; conditions: Cricetulus griseus
[6] = Stability in human plasma assessed as compound remaining at 5 uM after 5 hrs at 37 degC by UPLC-MS method; type: ADME, cell-free; conditions: read-out: Stability
Method in brief: (§1)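 Plasma (human or mouse) diluted 50/50 with PBS pH 7.4, compound at 5 μM (0.95% acetonitrile, 0.05% DMSO). Run in duplicate, shaken 250 rpm at 37 °C. Sampled at 0 and 5 h; analysed by UPLC-MS with SIR detection.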

[7] = Stability in mouse plasma assessed as compound remaining at 5 uM after 5 hrs at 37 degC by UPLC-MS method; type: ADME, cell-free; conditions: read-out: Stability; method in brief: as §1
[8] = Stability in human liver microsomes assessed as compound remaining at 1 uM in presence of NADPH at 37 degC after 1 hr by UHPLC-MS method; type: ADME; conditions: read-out: Stability
Method in brief: (§2)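 Liver microsomes (human or mouse) in PBS pH 7.4, final 1 μM compound, 0.3 mg/mL microsomes, 0.5 mM NADPH, 1% DMSO. Run in duplicate at 37 °C with 250 rpm shaking. Sampled at 0 and 1 h.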

[9] = Stability in mouse liver microsomes assessed as compound remaining at 1 uM in presence of NADPH at 37 degC after 1 hr by UHPLC-MS method; type: ADME; conditions: read-out: Stability; method in brief: as §2

Row | Structure (SMILES) | pIC50 [1] | further results
1 | COc1ccc(-c2nnn(CC(=O)N(C3CCCCC3)C(C)C(=O)NC(C)(C)C)n2)cc1OC (stereo not drawn) | 4.77 | 
2 | COc1ccccc1-c1nnn(CC(=O)N(C2CCCCC2)C(C)C(=O)NC2CCCC2)n1 (stereo not drawn) | < 4.60 | 
3 | CC(C(=O)NC1CCCC1)N(C(=O)Cn1nnc(-c2ccccc2F)n1)C1CCCCC1 (stereo not drawn) | 6.21 | 
4 | COc1ccc(-c2nnn(CC(=O)N(C3CCCCC3)C(C)C(=O)NC3CC3)n2)cc1OC (stereo not drawn) | 6.38 | 
5 | COc1ccc(-c2nnn(CC(=O)N(C3CC3)C(C)C(=O)NC3CCCC3)n2)cc1OC (stereo not drawn) | 5.12 | 
6 | COc1ccc(-c2nnn(CC(=O)N(CC3CCCCC3)C(C)C(=O)NC3CCCC3)n2)cc1OC (stereo not drawn) | 5.80 | 
7 | COc1ccc(-c2nnn(CC(=O)N(C3CCCCC3)C(C)C(=O)N3CCCCC3)n2)cc1OC (stereo not drawn) | 5.15 | 
8 | COc1ccc(-c2nnn(CC(=O)N(C)C(C)C(=O)NC3CCCC3)n2)cc1OC (stereo not drawn) | 4.72 | 
9 | COCC(=O)N1CCc2cc(-c3csc(NC(=O)c4cc(OC)cc(OC)c4)n3)ccc21 |  | solubility kinetic at 24 h, 100 µM [3]: 0.57 µM (≈ 0.259 µg/mL)
10 | CC(C(=O)NC1CCCC1)N(C(=O)Cn1nnc(-c2cccc(F)c2)n1)C1CCCCC1 (stereo not drawn) | 6.42 | 
11 | Cc1ccc(-c2nnn(CC(=O)N(C3CCCCC3)C(C)C(=O)NC3CCCC3)n2)cc1 (stereo not drawn) | 6.31 | 
12 | CC(C(=O)NC1CCCC1)N(C(=O)Cc1ccccc1)C1CCCCC1 (stereo not drawn) | 4.43 | 
13 | COc1ccc(-c2nc(CC(=O)N(C3CCCCC3)C(C)C(=O)NC3CCCC3)cs2)cc1OC (stereo not drawn) | 5.20 | 
14 | COc1ccc(-c2nnn(CC(=O)N(C3CCN(C)CC3)C(C)C(=O)NC3CCCC3)n2)cc1OC (stereo not drawn) | < 4.60 | 
15 | COc1ccc(-c2nnn(CC(=O)N(C3CCCCC3)C(C)C(=O)NC(C)C)n2)cc1OC (stereo not drawn) | 6.09 | 
16 | CC(C(=O)NC1CCCC1)N(C(=O)Cn1nnc(-c2ccccc2Cl)n1)C1CCCCC1 (stereo not drawn) | 5.42 | 
17 | COc1ccc(-c2nnn(CC(=O)N(C3CCCCC3)C(C(=O)NC3CCCC3)C(C)C)n2)cc1OC (stereo not drawn) | < 4.60 | 
18 | CC(C(=O)NC1CCCC1)N(C(=O)Cn1nnc(-c2ccccc2)n1)C1CCCCC1 (stereo not drawn) | 6.43 | 
19 | COc1ccc(-c2nnn(CC(=O)N(C3CCCCC3)C(C)(C)C(=O)NC3CCCC3)n2)cc1OC | 4.72 | 
20 | CC(C(=O)NC1CCCC1)N(C(=O)Cn1nnc(-c2ccc3c(c2)OCO3)n1)C1CCOCC1 (stereo not drawn) | 6.08 | 
21 | COc1ccc(-c2nnn(CC(=O)N(C3CCCCC3)C(C)C(=O)N(C)C3CCCC3)n2)cc1OC (stereo not drawn) | 5.80 | 

Second part, led by results:

Row | pIC50 [1] | Structure (SMILES) | further results
22 | 7.59 | O=C(CN(C(=O)Cn1nnc(-c2ccc3c(c2)OCO3)n1)C1CCCCC1)NC1CCCC1 | 
23 | 6.89 | CC(C(=O)NC1CCCC1)N(C(=O)Cn1nnc(-c2ccc(F)cc2)n1)C1CCCCC1 (stereo not drawn) | 
24 | 6.74 | COc1cccc(-c2nnn(CC(=O)N(C3CCCCC3)C(C)C(=O)NC3CCCC3)n2)c1 (stereo not drawn) | 
25 | 7.57 | CC(C(=O)NC1CCCC1)N(C(=O)Cn1nnc(-c2ccc3c(c2)OCO3)n1)C1CCCCC1 (stereo not drawn) | 
26 | 6.74 | CC(C(=O)NC1CCCC1)N(C(=O)Cn1nnc(-c2ccc(Cl)c(Cl)c2)n1)C1CCCCC1 (stereo not drawn) | 
27 | 7.64 | COc1ccc(-c2cc(CC(=O)N(C3CCCCC3)C(C)C(=O)NC3CCCC3)no2)cc1OC (stereo not drawn) | 
28 | 6.89 | COc1ccc(-c2nc(CC(=O)N(C3CCCCC3)C(C)C(=O)NC3CCCC3)co2)cc1OC (stereo not drawn) | 
29 | 7.26 | COc1ccc(-c2nnn(CC(=O)N(C3CCCCC3)C(C)C(=O)NC3CCCC3)n2)cc1OC (stereo not drawn) | Activity (CHO [2]): Non-toxic; solubility kinetic at 24 h, 100 µM [3]: 114 µM (≈ 55.2 µg/mL)
30 | 6.70 | COc1ccc(-c2nnn(CC(=O)N(C3CCCCC3)C(C)C(=O)NC3CCCCC3)n2)cc1OC (stereo not drawn) | 
31 | 6.96 | COc1ccc(-c2nnn(CC(=O)N(C3CCCC3)C(C)C(=O)NC3CCCC3)n2)cc1OC (stereo not drawn) | 
32 | 7.77 | C[C@H](C(=O)NC1CCCC1)N(C(=O)Cn1nnc(-c2ccc3c(c2)OCO3)n1)C1CCCCC1 | solubility kinetic at 24 h, 100 µM [3]: 28 µM (≈ 13.1 µg/mL); pEC50 [4]: 6.57; inhibition (CHO [5]): inactive; remaining at 5 h, 5 µM [6]: > 99%; remaining at 5 h, 5 µM [7]: > 99%; remaining at 1 h, 1 µM [8]: < 1%; remaining at 1 h, 1 µM [9]: < 1%
33 | 6.64 | CC(C(=O)NC1CCCC1)N(C(=O)Cn1nnc(-c2ccc3c(c2)OC(F)(F)O3)n1)C1CCCCC1 (stereo not drawn) | 
34 | 6.77 | CC(C(=O)NC1CCCC1)N(C(=O)Cn1nnc(-c2ccc(Cl)cc2)n1)C1CCCCC1 (stereo not drawn) | 
